Source: ChEMBL document CHEMBL4364292, “Discovery of a Potent and Selective CCR4 Antagonist That Inhibits Treg Trafficking into the Tumor Microenvironment” (J Med Chem, 2019)
Blank lines part the entries; values can stand above or below the compound they belong to.

Experiments:
[1] = biological target: T1, C-C chemokine receptor type 4 (Homo sapiens, UniProt P51679); experiment: Antagonist activity at human CCR4 expressed in rat chem-5 cells assessed as inhibition of CCL22-induced calcium flux measured at 2.5 secs time interval for 45 secs by fluorescence assay; format: functional, cell-based
T1 sequence (P51679 whole entry): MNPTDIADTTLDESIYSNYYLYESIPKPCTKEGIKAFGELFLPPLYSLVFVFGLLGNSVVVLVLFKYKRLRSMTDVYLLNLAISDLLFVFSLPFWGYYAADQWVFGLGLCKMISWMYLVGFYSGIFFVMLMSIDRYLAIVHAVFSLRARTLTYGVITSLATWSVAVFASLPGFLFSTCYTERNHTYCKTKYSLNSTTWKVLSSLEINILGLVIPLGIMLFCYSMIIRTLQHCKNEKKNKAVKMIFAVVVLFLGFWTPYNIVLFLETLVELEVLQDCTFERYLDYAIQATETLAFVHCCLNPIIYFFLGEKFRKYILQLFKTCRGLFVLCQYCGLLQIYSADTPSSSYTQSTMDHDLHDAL
Outline: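 Calcium flux functional readout of CCR4 antagonism, run without serum; IC50 reported.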

[2] = Stability in human hepatocytes assessed as compound remaining incubated for 60 mins under shaking condition by LC-MS/MS analysis; format: ADME, cell-based, Hepatocyte; settings: read-out: Stability
Outline: (§1)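 Human and rat hepatocytes exposed to compound; percent parent remaining reported.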

[3] = Stability in rat hepatocytes assessed as compound remaining incubated for 60 mins under shaking condition by LC-MS/MS analysis; format: ADME, cell-based, Hepatocyte; settings: read-out: Stability; outline: as §1
[4] = Volume of distribution at steady state in mouse; format: ADME, organism-based; settings: in vivo, read-out: Vdss
[5] = Clearance in mouse; format: ADME, organism-based; settings: in vivo
[6] = Bioavailability in mouse; format: ADME, organism-based; settings: in vivo
[7] = Half-life in mouse; format: ADME, organism-based; settings: in vivo
[8] = Hepatic clearance in rat at 0.5 mg/kg, iv; format: ADME, organism-based; settings: in vivo
[9] = AUCinfinity in rat at 0.5 mg/kg, iv; format: ADME, organism-based; parameters: dose 0.5 mg/kg, route intravenous, time infinity; settings: in vivo
[10] = Oral bioavailability in rat at 2 mg/kg, po; format: ADME, organism-based; settings: in vivo
[11] = AUC(0 to infinity) in rat at 2 mg/kg, po; format: ADME, organism-based; parameters: dose 2 mg/kg, route oral, time infinity; settings: in vivo
[12] = system: Mus musculus; experiment: Inhibition of anti-CD3/CD28-stimulated B6-Foxp3 GFP positive mouse T-reg cell migration into tumor of mouse Pan02 cells implanted in C57BL/6 mouse assessed as decrease in number of GFP positive T-reg cells in tumor at 30 mg/kg, po qd treated 24 hrs prior to T-reg cell addition followed by compound dosing for subsequent 4 days and measured on day 6 by flow cytometry relative to control; format: functional; settings: C57BL/6, Pan02, po
Outline: (§2)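 Pan02 pancreatic tumor-bearing mice dosed QD for 6 days at 10 or 30 mg/kg. GFP+ induced Treg, made from naive CD4+ T cells of Foxp3-GFP transgenic mice, injected 24 h after first dose. GFP+ Treg counted in tumor and spleen versus vehicle group; plasma level taken 24 h after last dose; one-way ANOVA.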

[13] = Oral bioavailability in dog at 2 mg/kg, po; format: ADME, organism-based, Canis lupus familiaris; settings: in vivo
Outline: (§3)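 Cross-species PK (dog, cynomolgus monkey): 0.5 mg/kg IV or 2 mg/kg PO; three animals per group.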

[14] = Volume of distribution at steady state in rat at 0.5 mg/kg, iv or 2 mg/kg, po; format: ADME, organism-based; settings: in vivo, read-out: Vdss
[15] = biological target: Cytochrome P450 2C19 (Homo sapiens, UniProt P33261); experiment: Inhibition of CYP2C19 (unknown origin); format: ADME
Outline: (§4)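 CYP inhibition tested against 1A2, 2C9, 2C19, 2D6 and 3A4; IC50 in μM.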

[16] = biological target: Cytochrome P450 2C9 (Homo sapiens, UniProt P11712); experiment: Inhibition of CYP2C9 (unknown origin); format: ADME; outline: as §4
[17] = Hepatic clearance in rat at 0.5 mg/kg, iv or 2 mg/kg, po; format: ADME, organism-based; settings: in vivo
[18] = Hepatic clearance in cynomolgus monkey at 0.5 mg/kg, iv or 2 mg/kg, po; format: ADME, organism-based, Macaca fascicularis; settings: in vivo; outline: as §3
[19] = Oral bioavailability in cynomolgus monkey at 2 mg/kg, po; format: ADME, organism-based, Macaca fascicularis; settings: in vivo; outline: as §3
[20] = biological target: Cytochrome P450 2D6 (Homo sapiens, UniProt P10635); experiment: Inhibition of CYP2D6 (unknown origin); format: ADME; outline: as §4
[21] = biological target: T2, Cytochrome P450 1A2 (Homo sapiens, UniProt P05177); experiment: Inhibition of CYP1A2 (unknown origin); format: ADME; outline: as §4
T2 sequence (P05177 whole entry): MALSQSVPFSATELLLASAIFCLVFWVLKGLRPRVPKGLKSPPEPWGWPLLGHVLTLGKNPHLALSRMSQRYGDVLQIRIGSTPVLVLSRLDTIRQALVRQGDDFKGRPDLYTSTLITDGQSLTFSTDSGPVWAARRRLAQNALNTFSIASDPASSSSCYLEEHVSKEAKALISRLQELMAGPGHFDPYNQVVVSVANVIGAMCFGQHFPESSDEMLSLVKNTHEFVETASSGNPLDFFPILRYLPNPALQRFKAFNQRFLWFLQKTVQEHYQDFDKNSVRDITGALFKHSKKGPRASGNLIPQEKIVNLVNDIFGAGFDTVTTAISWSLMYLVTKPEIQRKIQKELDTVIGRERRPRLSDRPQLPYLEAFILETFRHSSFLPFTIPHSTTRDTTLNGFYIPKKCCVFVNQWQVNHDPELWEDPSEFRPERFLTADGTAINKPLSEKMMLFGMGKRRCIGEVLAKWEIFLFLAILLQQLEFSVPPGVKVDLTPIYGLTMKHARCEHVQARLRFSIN

[22] = Terminal half-life in cynomolgus monkey at 0.5 mg/kg, iv; format: ADME, organism-based, Macaca fascicularis; settings: in vivo, read-out: beta t1/2 (converted); outline: as §3
[23] = system: Mus musculus; experiment: Inhibition of anti-CD3/CD28-stimulated B6-Foxp3 GFP positive mouse T-reg cell migration into tumor of mouse Pan02 cells implanted in po dosed C57BL/6 mouse assessed as decrease in number of GFP positive T-reg cells in tumor treated 24 hrs prior to T-reg cell addition followed by daily compound dosing for subsequent 4 days and measured on day 6 by flow cytometry; format: functional, organism-based; outline: as §2
[24] = Terminal half-life in rat at 0.5 mg/kg, iv or 2 mg/kg, po; format: ADME, organism-based; settings: in vivo, read-out: beta t1/2 (converted)
[25] = biological target: Cytochrome P450 3A4 (Homo sapiens, UniProt P08684); experiment: Inhibition of CYP3A4 (unknown origin); format: ADME; outline: as §4
[26] = Terminal half-life in rat at 0.5 mg/kg, iv; format: ADME, organism-based; settings: in vivo, read-out: beta t1/2 (converted)
[27] = Hepatic clearance in dog at 0.5 mg/kg, iv or 2 mg/kg, po; format: ADME, organism-based, Canis lupus familiaris; settings: in vivo; outline: as §3
[28] = Terminal half-life in dog at 0.5 mg/kg, iv; format: ADME, organism-based, Canis lupus familiaris; settings: in vivo, read-out: beta t1/2 (converted); outline: as §3
[29] = Bioavailability in rat; format: ADME, organism-based; settings: in vivo

Cytochrome P450 2C9, sequence (P11712 whole entry): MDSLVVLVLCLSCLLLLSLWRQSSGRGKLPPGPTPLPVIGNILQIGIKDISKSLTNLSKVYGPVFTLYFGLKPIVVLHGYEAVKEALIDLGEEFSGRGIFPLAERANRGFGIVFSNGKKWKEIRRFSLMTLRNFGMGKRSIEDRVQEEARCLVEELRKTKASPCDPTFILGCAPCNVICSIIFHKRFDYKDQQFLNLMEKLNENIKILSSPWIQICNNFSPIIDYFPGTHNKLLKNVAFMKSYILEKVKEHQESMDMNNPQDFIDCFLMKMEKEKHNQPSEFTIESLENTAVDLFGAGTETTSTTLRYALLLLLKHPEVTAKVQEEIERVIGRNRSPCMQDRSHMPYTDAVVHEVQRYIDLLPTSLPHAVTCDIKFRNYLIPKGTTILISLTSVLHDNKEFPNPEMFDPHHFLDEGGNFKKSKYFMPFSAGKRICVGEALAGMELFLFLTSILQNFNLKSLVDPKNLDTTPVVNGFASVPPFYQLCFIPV
Cytochrome P450 3A4, sequence (P08684 whole entry): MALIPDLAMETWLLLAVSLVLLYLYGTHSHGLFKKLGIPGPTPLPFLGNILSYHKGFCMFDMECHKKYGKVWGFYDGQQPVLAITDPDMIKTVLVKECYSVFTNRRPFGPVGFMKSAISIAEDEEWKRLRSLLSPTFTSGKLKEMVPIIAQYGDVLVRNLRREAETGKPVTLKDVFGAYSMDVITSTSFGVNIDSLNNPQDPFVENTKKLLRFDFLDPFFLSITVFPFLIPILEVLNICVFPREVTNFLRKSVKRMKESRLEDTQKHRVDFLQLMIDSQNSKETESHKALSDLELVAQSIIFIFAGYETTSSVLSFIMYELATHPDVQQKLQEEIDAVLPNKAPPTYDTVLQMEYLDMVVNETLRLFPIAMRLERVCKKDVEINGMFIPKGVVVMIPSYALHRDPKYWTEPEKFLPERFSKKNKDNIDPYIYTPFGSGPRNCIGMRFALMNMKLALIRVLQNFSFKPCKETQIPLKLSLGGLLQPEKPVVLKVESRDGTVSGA
Cytochrome P450 2D6, sequence (P10635 whole entry): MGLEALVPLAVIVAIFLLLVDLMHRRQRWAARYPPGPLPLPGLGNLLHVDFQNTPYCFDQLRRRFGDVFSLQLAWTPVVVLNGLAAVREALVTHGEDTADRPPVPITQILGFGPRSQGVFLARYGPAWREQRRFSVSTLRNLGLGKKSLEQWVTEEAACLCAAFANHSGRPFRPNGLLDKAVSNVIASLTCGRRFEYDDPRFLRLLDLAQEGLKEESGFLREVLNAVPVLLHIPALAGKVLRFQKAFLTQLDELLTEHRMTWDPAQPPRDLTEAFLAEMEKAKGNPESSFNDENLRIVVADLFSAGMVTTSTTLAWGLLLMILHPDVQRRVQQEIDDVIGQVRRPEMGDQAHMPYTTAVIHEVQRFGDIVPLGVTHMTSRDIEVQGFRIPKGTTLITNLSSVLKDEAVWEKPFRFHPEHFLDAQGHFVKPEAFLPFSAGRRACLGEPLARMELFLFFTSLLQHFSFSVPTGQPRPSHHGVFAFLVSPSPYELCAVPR
Cytochrome P450 2C19, sequence (P33261 whole entry): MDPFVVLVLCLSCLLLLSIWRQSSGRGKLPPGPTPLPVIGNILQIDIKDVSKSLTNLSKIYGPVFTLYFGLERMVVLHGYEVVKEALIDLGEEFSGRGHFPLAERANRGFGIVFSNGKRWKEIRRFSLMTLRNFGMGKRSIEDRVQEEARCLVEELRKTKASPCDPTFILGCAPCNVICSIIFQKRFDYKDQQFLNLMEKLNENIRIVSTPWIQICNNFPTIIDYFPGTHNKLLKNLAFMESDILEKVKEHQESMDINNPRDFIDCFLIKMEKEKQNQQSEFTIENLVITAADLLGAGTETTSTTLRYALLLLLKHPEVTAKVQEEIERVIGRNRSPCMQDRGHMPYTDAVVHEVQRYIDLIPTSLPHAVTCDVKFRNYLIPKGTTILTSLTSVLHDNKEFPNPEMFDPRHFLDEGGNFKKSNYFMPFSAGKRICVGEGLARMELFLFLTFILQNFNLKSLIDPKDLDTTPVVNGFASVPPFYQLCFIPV

Structure (SMILES): C[C@@H]1CC(c2cnc3c(C#N)nn([C@H](C)c4ccc(Cl)cc4Cl)c3n2)=CC[C@@H]1N1CCC[C@H]1C(C)(C)O
- IC50 [1]: 0.384 µM

Structure (SMILES): C[C@@H]1CC(c2cnc3c(C#N)nn([C@H](C)c4ccc(Cl)cc4Cl)c3n2)=CC[C@@H]1N1CCC[C@H]1C(F)(F)F
- IC50 [1]: > 5 µM

Structure (SMILES): CC1CN(c2cnc3c(C(F)(F)F)nn(C(C)c4ccc(Cl)cc4Cl)c3n2)CCC1N1CCCCC1 (stereo unspecified)
- CLH [8]: 3.4 L/h/kg
- IC50 [1]: 0.837 µM
- AUC(0-inf) [9]: 0.148 µg·h/mL

Structure (SMILES): CC1CN(c2cnc3c(C(N)=O)nn(C(C)c4ccc(Cl)cc4Cl)c3n2)CCC1N1CCCCC1 (stereo unspecified)
- CLH [8]: 6.102 L/h/kg
- IC50 [1]: 0.228 µM
- AUC(0-inf) [9]: 0.082 µg·h/mL

Structure (SMILES): Cc1nn([C@H](C)c2ccc(Cl)cc2Cl)c2nc(N3CC[C@H](N4CCCC4)[C@H](C)C3)cnc12
- IC50 [1]: 0.069 µM

Structure (SMILES): Cc1nn([C@H](C)c2ccc(Cl)cc2Cl)c2nc(N3CC[C@@H](N4CCCCC4)[C@@H](C)C3)cnc12
- IC50 [1]: 0.803 µM

Structure (SMILES): Cc1nn([C@H](C)c2ccc(Cl)cc2Cl)c2nc(N3CC[C@H](N4CCC[C@H]4C(=O)O)[C@H](C)C3)cnc12
- IC50 [1]: 0.67 µM

Structure (SMILES): CC(c1ccc(Cl)cc1Cl)n1ncc2ncc(C3=CCN(C(=O)[C@H]4CCCCN4)CC3)nc21 (stereo partly specified)
- IC50 [1]: 0.275 µM
- bioavailability [29]: 25%

Structure (SMILES): Cc1nn([C@H](C)c2ccc(Cl)cc2Cl)c2nc(N3CC[C@H](N4CCC[C@H]4CCS(C)(=O)=O)[C@H](C)C3)cnc12
- IC50 [1]: 0.104 µM

Now those with a lower IC50 [1], led by results:

- IC50 [1]: 0.054 µM
- remaining at 1 h [2]: 97%
- remaining at 1 h [3]: 71%
Structure (SMILES): C[C@@H]1CC(c2cnc3c(C#N)nn([C@H](C)c4ccc(Cl)cc4Cl)c3n2)=CC[C@@H]1N1CCC[C@H]1C(N)=O

- IC50 [1]: 0.042 µM
Structure (SMILES): Cc1nn([C@H](C)c2ccc(Cl)cc2Cl)c2nc(N3CC[C@H](N4CCCCC4)[C@H](C)C3)cnc12

- Vd [4]: 4.9 L/kg
- IC50 [1]: 0.034 µM
- remaining at 1 h [2]: 86%
- clearance [5]: 0.0702 L/h/kg
- bioavailability [6]: 27%
- half-life [7]: 30.3 h
- remaining at 1 h [3]: 72%
Structure (SMILES): C[C@@H]1CC(c2cnc3c(C#N)nn([C@H](C)c4ccc(Cl)cc4Cl)c3n2)=CC[C@@H]1N1CCC[C@H]1C

- bioavailability [10]: 28%
- AUC(0-inf) [11]: 0.125 µg·h/mL
- bioavailability [13]: 75%
- Vd [14]: 9.8 L/kg
- Vd [4]: 5.7 L/kg
- IC50 [15]: > 10 µM
- IC50 [16]: > 10 µM
- CLH [17]: 4.48 L/h/kg
- CLH [18]: 0.678 L/h/kg
- IC50 [1]: 0.04 µM
- bioavailability [19]: 30%
- remaining at 1 h [2]: 81%
- clearance [5]: 0.72 L/h/kg
- IC50 [20]: > 10 µM
- IC50 [21]: > 10 µM
- bioavailability [6]: 26%
- half-life [22]: 9.9 h
- half-life [24]: 4.1 h
- IC50 [25]: > 10 µM
- half-life [26]: 2.2 h
- CLH [27]: 0.642 L/h/kg
- half-life [7]: 7.6 h
- remaining at 1 h [3]: 32%
- half-life [28]: 16.4 h
Structure (SMILES): C[C@@H]1CC(c2cnc3c(C#N)nn([C@H](C)c4ccc(Cl)cc4Cl)c3n2)=CC[C@@H]1N1CCC[C@H]1CO
- inhibition in vivo at 30 mg/kg [12]: 100%
- inhibition [23]: Dose-dependent effect
